Screening results (PubChem)
HUVEC inhibit = inhibitors of HUVEC proliferation, primary screen, cell-based, 384-well; CellTiter-Glo luminescence, 72 h; active compounds read low; viability, % at 10 µM (by protocol); 86,000 compounds, 1.1% hits; AID 648, 2007;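 active means viability at or below 30%; inactive means viability above 30%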
HCT116 bCat-KO = primary screen for growth suppressors in beta-catenin knockout HCT116 cells (colon tumor, human) | viability, % at 10 µM | AID 818, 2007 | 140,000 compounds, 1.5% hits | HCT116 beta-catenin knockout viability, CellTiter-Glo, 60 h; active compounds read low;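 active means viability at or under a set limit, the compound median less 4 SD, cut at about 6% in these data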
H69AR inhibit = proliferation blockers of H69AR lung cancer cells, primary screen, cell-based, human, 86K library; AID 598, 2007; viability, % at 10 µM; H69AR lung tumor viability, ATP luminescence, 72 h; active compounds read low; 85,000 compounds, 6% hits;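 active means viability at or below 40%; inactive means viability above 40%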;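 further: multidrug resistant small cell line overexpressing MRP-1 efflux transporter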
HCT116 PTEN-null = growth suppression of PTEN-null HCT116, primary screen, cell-based, CellTiter-Glo | HCT116 PTEN-null viability, 60 h; active compounds read low | viability, % at 10 µM | 140,000 compounds, 1.2% hits;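 active means viability at or below a set limit, 4 SD under the median of all tested compounds, cut at about 3.7% in these data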;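 further: PTEN knockout HCT116 line with beta catenin targeted HCT116 as companion control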
Lung fibro prol = antiproliferative effect on LL 47 fibroblasts – human, LL 47 cells, CellTiter-Glo luminescence, primary screen. 85,000 compounds, 1.1% hits. viability, % at 10 µM. LL 47 human lung fibroblast viability, ATP luminescence; active compounds read low. AID 719, 2007;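 active means viability at or below 50% in the single dose screen; inactive means viability above 50%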;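 further: compound exposure lasted 72 h before the ATP readout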
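Times – overnight cell rest, 72 h compound treatment at 37 °C · Test system – human lung fibroblast line LL 47, low passage · Amount – 1,150 cells in each well · Controls – cell-only wells, no compound · Doses – 0.1% DMSO in all compound wells · Measured by – CellTiter-Glo luminescence · Buffer or medium – IMEM plus 15% FBS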
Numbers stand for hits; n = inactive; x = not tested or not shown. The full list was thinned out, with hits kept by preference.

SMILES	HUVEC inhibit	HCT116 bCat-KO	H69AR inhibit	HCT116 PTEN-null	Lung fibro prol
O=S(=O)(c1ccc2nc(-c3ccccc3)[nH]c2c1)N1CCN(c2ccc(Cl)cc2)CC1	x	0.9	x	0.8	x
COc1ccccc1N1CCN(Cc2nc(N)nc(Nc3ccc(C)cc3)n2)CC1	n	n	3.0	n	n
CCCCNc1nc(N)nc(-c2cc(Cl)ccc2O)n1	x	n	x	n	x
Clc1ccc(C(c2nnnn2C2CCCCC2)N(Cc2cccnc2)Cc2ccco2)cc1 (stereo not drawn)	n	n	35.8	n	n
CCOC(=O)c1csc(Nc2nc3ccc(F)cc3s2)n1	x	4.7	x	n	x
O=S(=O)(NCC1CCCO1)c1ccc(S(=O)(=O)N(Cc2ccc(F)cc2)Cc2ccco2)cc1 (stereo not drawn)	x	n	x	n	x
CCn1c(SCC(=O)c2ccc(O)c(O)c2)nnc1-c1ccccc1OC	n	n	36	n	n
Fc1ccc(-c2nc3n(n2)Cc2ccccc2-3)cc1	n	n	37	n	n
CN(C)S(=O)(=O)c1ccc(NC(=O)CNc2cc(S(=O)(=O)N3CCCC3)ccc2OCC(F)(F)F)cc1	x	n	x	n	x
Cc1ccc(C(=O)Oc2oc(-c3ccco3)nc2C=Nc2ccccc2)cc1	n	n	39	n	n
CCOC(=O)C1CCCN(C(=S)Nc2cccc(Cl)c2C)C1 (stereo not drawn)	x	n	x	n	x
CC(C)OC(=O)c1nn2c(C(F)(F)F)cc(-c3ccc(Br)o3)nc2c1Br	n	n	35	n	n
O=S1(=O)c2ccccc2N=NN1Cc1ccc(Cl)c(Cl)c1	n	n	1.6	n	8.7
CCOC(=O)c1ccc(N=c2sc(C(=O)OC)cc(=O)n2Cc2ccc3c(c2)OCO3)cc1	n	n	33	n	n
CCn1c(SCC(=O)Nc2nc(-c3ccc(C)cc3)cs2)nnc1-c1ccccc1	n	n	n	n	n
COc1ccc(-n2nc(C(=O)NCc3ccco3)c3c4ccccc4n(C)c3c2=O)cc1Cl	n	n	25	n	34
CC(=O)Nc1nc(C)c(-c2csc(Nc3ccc(O)cc3)n2)s1	n	n	7.2	n	47
N/N=C(\c1ccccc1)C12CN3CN(CN(C3)C1)C2	x	n	x	n	x
CC1=C(C#N)C(Nc2ccc(C)cn2)(C(F)(F)F)C(=O)N1 (stereo not drawn)	n	n	n	n	n
CCc1ccc2c(CN(CC)Cc3nc4ccccc4c(=O)[nH]3)cc(=O)oc2c1	n	n	35.8	n	n
Cc1ccc(/C=N/n2c(C3CCCCC3)n[nH]c2=S)s1	x	n	x	n	x
Cc1ccc(-c2nnn(CC(=O)N(CC(=O)NC3CCCC3)c3ccc(F)c(Cl)c3)n2)o1	n	n	7.8	n	n
COc1ccc(-c2nc(N)ncc2-c2csc(C)n2)c(O)c1	n	n	n	n	n
COC(=O)c1sc(NC(C)=O)c(C(=O)OC)c1C	n	n	n	n	n
CCOC(=O)c1ccc(NC(=O)CSc2nc(NC(=O)c3ccccc3)c3c(C)c(C)oc3n2)cc1	n	n	22	n	n
SMILES	HUVEC inhibit	HCT116 bCat-KO	H69AR inhibit	HCT116 PTEN-null	Lung fibro prol
Clc1cccc(-c2nnc(-c3ccccc3)o2)c1	x	2.4	x	n	x
COc1ccc(CN(C(C)=O)c2cccc(C)c2C)cc1	n	n	19	n	n
O=C(CCc1nc(-c2ccccc2F)no1)Nc1ccc(Oc2ccccc2)cc1	n	n	29.5	n	n
Cc1cc(NC(=O)CN2CCN(Cc3ccccc3)CC2)nc2c1c(=O)oc1ccccc12	n	x	22.0	x	n
CC(/C=C/c1cccc([N+](=O)[O-])c1)=N\NC(=O)c1ccncc1	x	n	x	n	x
COc1cc(OC)nc(-n2ncc(Br)c(Br)c2=O)n1	x	1.6	x	1.4	x
CCCc1ccc(-c2cc(C(=O)N/N=C/c3ccc([N+](=O)[O-])o3)c3ccccc3n2)cc1	x	n	x	n	x
O=C(/C=C/c1ccccc1)NC(NC(=S)Nc1cccc(Cl)c1)C(Cl)(Cl)Cl (stereo not drawn)	x	n	x	2.9	x
CCCc1nc(NCc2ccncc2)c2nnn(Cc3ccccc3F)c2n1	n	1.9	n	3.2	n
Cc1ccc(/C=C2/Sc3ccccc3N(CC(=O)NCCCOC(C)C)C2=O)cc1	x	n	x	n	x
Nc1nc(Cl)cc(N2CCC(c3cc(-c4ccc(Cl)cc4Cl)n[nH]3)CC2)n1	x	3.2	x	n	x
Cc1ccc(C(=O)O/N=C(\N)c2ccc(Br)cc2)cc1C	n	n	28	n	n
C#CC[N+](C)(C)CCCCCCCCCCCC	x	1.4	x	1.7	x
Cc1nc2c(C(=O)NCCC(C)C)c[nH]n2c(=O)c1Cc1ccccc1F	12	n	n	n	n
CCOC(=O)NC1(NCC(C)C)Oc2ccccc2O1	x	n	x	n	x
Cc1ccc(C2CC2C(=O)NNC(=S)Nc2cccc(C)c2)cc1 (stereo not drawn)	n	n	n	n	n
C/C(=N/NC(=O)Cc1ccccc1)c1ccc(C)s1	x	n	x	n	x
COc1cc(C2C(C#N)=C(N)Oc3c2c(-c2ccccc2)nn3-c2ccccc2)cc(OC)c1OC (stereo not drawn)	x	n	x	n	x
N#Cc1c(C(F)(F)F)cc(-c2ccc(Cl)c(Cl)c2)nc1SCCN1CCOCC1	x	n	x	n	x
O=C(OCc1ccc(F)cc1)c1ccc2c(c1)-c1ccccc1C2=O	x	n	x	n	x
Cc1cc(C(C#N)c2cccc(Cl)c2)n2ncnc2n1 (stereo not drawn)	n	n	n	n	n
C=C(C)C1Cc2nc(N)nc(C)c2C1 (stereo not drawn)	n	n	n	n	n
CCOC(=O)N1CCN(C(=O)c2cccn3c(=O)c4cc(Cl)ccc4nc23)CC1	x	n	x	n	x
Cc1ccc(-c2nnc(-c3ccc(NC(=O)Cc4cccs4)cc3)o2)cc1	x	1.2	x	1.4	x
CCOC(=O)C1CCN(C(=O)c2cccnc2Cl)CC1	n	n	n	n	n
SMILES	HUVEC inhibit	HCT116 bCat-KO	H69AR inhibit	HCT116 PTEN-null	Lung fibro prol
Cc1ccc2[nH]c3c(NCCN4CCOCC4)ncnc3c2c1	n	n	n	n	n
CCOc1ccc(-c2cc(C(=O)N3CCN(c4ccccn4)CC3)c3ccccc3n2)cc1	n	n	18	n	n
CC(C)CN(C(=O)CSc1nn(-c2ccc(Cl)cc2)c(=S)s1)C1CCS(=O)(=O)C1 (stereo not drawn)	x	n	x	n	x
CCOc1ccc(N2C(=O)c3ccc(C(=O)OCc4c(C)noc4C)cc3C2=O)cc1	n	n	35.8	n	n
O=C(O)/C=C/c1ccc2c(-c3ccccc3)onc2c1	x	n	x	n	x
N#Cc1c(NC(=O)COC(=O)c2ccc(S(=O)(=O)N3CCCC3)cc2)sc2c1CCCCC2	x	n	x	n	x
O=C(Nc1ccc(N2CCOCC2)c(Cl)c1)c1cc(F)c(F)cc1Cl	n	n	n	n	n
O=C(Nc1ccc2snnc2c1)N1CCN(c2ccccc2)CC1	n	n	n	n	n
Cc1ccc2c(COn3nnc4ccc(S(=O)(=O)N(C)C)cc43)cc(=O)oc2c1C	n	n	33	n	n
CCc1cc2ccccc2nc1SCC(=O)Nc1cc(OC)c(OC)cc1C(=O)O	x	n	x	n	x
